# What was measured:
# [1] = tested on: Amaranthus hypochondriacus; assay: Phytogrowth-inhibitory activity against Amaranthus hypochondriacus assessed as inhibition of radicle growth at 100 ug/ml incubated in dark at 27 degC measured after 24 hrs; type: functional; conditions: read-out: GI
# Summary of the method: (§1)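 Samples in MeOH-H2O (1:1) were added to Petri dishes and air-dried, giving a final 100 µg/ml. Solvent-only dishes served as negative controls and 2,4-D as positive control. Dishes were kept dark at 27°. Radicle length was read at 24 h for A. leucocarpus and 48 h for E. crus-galli. Results are % of untreated control, 4 replicates × 20 seedlings, with ANOVA/Duncan.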
# Staphylococcus aureus = assay: Antibacterial activity against Staphylococcus aureus ATCC 25923 by agar diffusion technique; type: functional
# Col2 = assay: Cytotoxicity against human Col2 cells; type: functional; conditions: read-out: ED50 (the source's name)
# Summary of the method: (§2)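 Cell lines established from primary human tumors at a university surgical oncology division and tested in vitro following an earlier cytotoxicity protocol. The value is reported as ED50.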
# P388 = assay: Cytotoxicity against mouse P388 cells; type: functional; conditions: read-out: ED50 (the source's name)
# Summary of the method: (§3)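 Cell lines obtained from ATCC and tested in vitro following an earlier cytotoxicity protocol. The value is reported as ED50.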
# ZR-75-1 = assay: Cytotoxicity against human ZR-75-1 cells; type: functional; conditions: read-out: ED50 (the source's name); summary of the method: as §3
# [2] = tested on: Amaranthus hypochondriacus; assay: Phytogrowth-inhibitory activity against Amaranthus hypochondriacus assessed as inhibition of radicle growth incubated in dark at 27 degC measured after 24 hrs; type: functional, organism-based
# Summary of the method: (§4)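 Seeds in Petri dishes with test sample applied in MeOH-H2O (1:1), solvent air-dried before use. Kept in the dark at 27°: 24 h for Amaranthus, 48 h for E. crus-galli. Germination percentage and radicle length scored. Controls: 2,4-D positive, solvent-only negative. Germination IC50 from linear regression; radicle-growth IC50 from probit analysis.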
# Echinochloa crus-galli [3] = assay: Phytogrowth-inhibitory activity against Echinochloa crus-galli assessed as inhibition of seed germination incubated in dark at 27 degC measured after 48 hrs; type: functional, organism-based; summary of the method: as §4
# [4] = Cytotoxicity against drug-resistant human KBV1 cells; type: functional; conditions: KB-V1, read-out: ED50 (the source's name)
# [5] = (§5) Displacement of [3H]PDBu from protein kinase C in calf brain homogenate by scintillation counting; type: tissue-based, Bos taurus
# Summary of the method: (§6)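 Incubation mix contained 50 mM Tris/HCl (pH 7.4), 1 mM CaCl2, 39.2 nM [3H]PDBu, 50 µg/ml calf brain homogenate as the protein kinase C source, and compound in DMSO. Tubes ran 1 h at ambient temperature, then were filtered onto glass fiber and counted. Nonspecific binding was taken as the part not displaced by 100-fold excess unlabelled PDBu. Curve used five-fold dilutions from 200 to 0.32 µg/ml, 4 replicates.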
# Bos taurus = species on record: Bos taurus; assay: as §5; type: tissue-based; summary of the method: as §6
# [6] = tested on: Amaranthus hypochondriacus; assay: Stimulation of Amaranthus hypochondriacus radicle growth at 1 ug/ml incubated in dark at 27 degC measured after 24 hrs relative to control; type: functional
# Summary of the method: (§7)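 Petri-dish seed assay at 1 µg/ml, with sample in MeOH-H2O (1:1) air-dried before seeding. Held in the dark at 27° and scored at 24 h (Amaranthus) or 48 h (E. crus-galli). Radicle growth expressed relative to untreated controls.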
# [7] = Toxicity in brine shrimp assessed as lethality; type: organism-based; conditions: artemia, in vivo
# Lu1 = assay: Cytotoxicity against human Lu1 cells; type: functional; conditions: read-out: ED50 (the source's name); summary of the method: as §2
# A-431 = assay: Cytotoxicity against human A431 cells; type: functional; conditions: read-out: ED50 (the source's name); summary of the method: as §3
# Echinochloa crus-galli [8] = assay: Phytogrowth-inhibitory activity against Echinochloa crus-galli assessed as inhibition of radicle growth incubated in dark at 27 degC measured after 48 hrs; type: functional, organism-based; summary of the method: as §4
# Echinochloa crus-galli [9] = assay: Stimulation of Echinochloa crus-galli radicle growth at 1 ug/ml incubated in dark at 27 degC measured after 48 hrs relative to control; type: functional; summary of the method: as §7
# HT-1080 = assay: Cytotoxicity against human HT1080 cells; type: functional; conditions: read-out: ED50 (the source's name); summary of the method: as §3
# [10] = Cytotoxicity against human BC1 cells; type: functional; conditions: read-out: ED50 (the source's name); summary of the method: as §2
# Echinochloa crus-galli [11] = assay: Phytogrowth-inhibitory activity against Echinochloa crus-galli assessed as inhibition of radicle growth at 100 ug/ml incubated in dark at 27 degC measured after 48 hrs; type: functional; conditions: read-out: GI; summary of the method: as §1
# KB = assay: Cytotoxicity against human KB cells; type: functional; conditions: read-out: ED50 (the source's name); summary of the method: as §3
# LNCaP = assay: Cytotoxicity against human LNCAP cells; type: functional; conditions: read-out: ED50 (the source's name); summary of the method: as §3
# SK-MEL-2 = assay: Cytotoxicity against human SK-MEL-2 cells; type: functional; conditions: read-out: ED50 (the source's name); summary of the method: as §2
# [12] = tested on: Amaranthus hypochondriacus; assay: Phytogrowth-inhibitory activity against Amaranthus hypochondriacus assessed as inhibition of seed germination incubated in dark at 27 degC measured after 24 hrs; type: functional, organism-based; summary of the method: as §4
structure (smiles),measurement,setting,value
CCCCC[C@H]1CCCCCCCCCC(=O)O[C@H]2[C@H](O)[C@@H](CO)O[C@@H](O[C@H]3[C@H](O1)O[C@H](C)[C@H](O)[C@@H]3O)[C@@H]2O[C@@H]1O[C@@H](C)[C@H](OC(=O)[C@@H](C)CC)[C@@H](O[C@@H]2O[C@@H](C)[C@H](O)[C@@H](O)[C@H]2O)[C@H]1OC(=O)[C@@H](C)CC [TRICOLORIN A],inhibition of growth at 100 µg/mL,[1],68.3%
same,MIC,Staphylococcus aureus,1.8 µg/mL
same,EC50,Col2,8.9 µg/mL
same,EC50,P388,2.2 µg/mL
same,EC50,ZR-75-1,8.1 µg/mL
same,Activity,[2],Dose-dependent effect
same,IC50,[2],37 µg/mL
same,IC50,Echinochloa crus-galli [3],36.9 µg/mL
same,EC50,[4],> 20 µg/mL
same,IC50,[5],44.1 µg/mL
same,Activity,Bos taurus,Dose-dependent effect
same,Activity,[6],4%
same,LC50,[7],18.2 µg/mL
same,EC50,Lu1,5.5 µg/mL
same,EC50,A-431,10.3 µg/mL
same,Activity,Echinochloa crus-galli [8],Dose-dependent effect
same,IC50,Echinochloa crus-galli [8],12.6 µg/mL
same,Activity,Echinochloa crus-galli [9],4%
same,EC50,HT-1080,6.3 µg/mL
same,EC50,[10],2.2 µg/mL
same,inhibition of growth at 100 µg/mL,Echinochloa crus-galli [11],78.8%
same,EC50,KB,> 20 µg/mL
same,EC50,LNCaP,5.8 µg/mL
same,EC50,SK-MEL-2,7.6 µg/mL
same,IC50,[12],152 µg/mL
"O=C(O)COc1ccc(Cl)cc1Cl [2,4-DICHLOROPHENOXYACETIC ACID]",Activity,[6],4%
same,Activity,Echinochloa crus-galli [9],4%
